TCR CD3 inh: blocks the human TCR-CD3 interaction; TAMRA-labeled TCR probe fluorescence, biochemical; inhibition, % at 9.4 µM; 0.37% of 360,000 active;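 also: recombinant mutant TCR 2C K166C tagged with TAMRA read by polarization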
mABHD4 FP: inhibitors of mouse ABHD4 | inhibition, % at 8.92 µM | 0.54% of 370,000 active | purified mABHD4, FP-Rh probe fluorescence polarization | Q8VD66;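 active = inhibition exceeding the mean over every tested compound plus 3 SD, cut at about 30% in these data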
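Assay system: Wild-type mouse ABHD4 protein | Medium: HEPES pH 7.0 buffer, 150 mM NaCl, 0.01% Pluronic F-127 | Incubation: Enzyme–compound pre-incubation 45 min, then probe 60 min, both 25 °C | Technique: Fluorescence polarization with parallel and perpendicular emission, 525/598 nm | Evaluation: % inhibition of FP-Rh probe binding versus controls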
HTRA1 inhibitor: HTRA1 (human) protease inhibition. AID 504803. inhibition, % at 5.96 µM. 0.5% of 340,000 active. recombinant HTRA1, FP-rhodamine activity-based probe, fluorescence polarization; in the data active = inhibition above about 36%
PRMT1 inh: PRMT1 (human) inhibition, primary screen | Q99873 | recombinant PRMT1, activity-based probe fluorescence polarization | inhibition, % at 2.79 µM | 1.3% of 370,000 active;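 active = inhibition above about 21% made by adding two undisclosed values, limit read from the data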
Target sequence (Q99873 whole entry, looked up): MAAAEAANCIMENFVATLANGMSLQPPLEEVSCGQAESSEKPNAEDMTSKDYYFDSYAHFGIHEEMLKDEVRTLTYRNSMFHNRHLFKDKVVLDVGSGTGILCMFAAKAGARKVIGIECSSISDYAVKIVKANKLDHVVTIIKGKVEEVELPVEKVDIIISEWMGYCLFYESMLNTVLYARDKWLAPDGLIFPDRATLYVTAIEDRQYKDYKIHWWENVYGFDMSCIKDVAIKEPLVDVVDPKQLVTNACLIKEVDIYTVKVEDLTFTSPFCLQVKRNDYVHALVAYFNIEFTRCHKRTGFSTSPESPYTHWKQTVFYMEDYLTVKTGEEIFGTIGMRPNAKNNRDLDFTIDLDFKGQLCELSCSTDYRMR
SIAE primary: blocks human sialic acid acetylesterase. Q9HAT2. SIAE FP-Rh probe binding, fluorescence polarization. inhibition, % at 9.66 µM. 0.69% of 370,000 active. AID 1053197;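 active = inhibition above a cutoff: mean of compounds within the control limits plus 3 SD of those, cut at about 17% in these data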
BSA TAMRA ctr: interferes with TAMRA-BSA probe, flagging TCR-CD3 hits; shares compounds with TCR CD3 inh; TAMRA-labeled BSA probe fluorescence counterscreen; 10% of 1,200 active; inhibition, % at 9.4 µM; in the data active = inhibition above about 23%
TCR-CD3 inh conf: confirmation of human TCR-CD3 interaction inhibitors | shares compounds with TCR CD3 inh | TAMRA-labeled TCR probe fluorescence binding assay | inhibition, % at 9.4 µM | 48% of 1,200 active
Numbers stand for hits; 0 = inactive; - = no result given; + = active, no number. A selection: hits, their analogues and other compounds. The true share with any hit is near 2.7%. Rule as the data show it, unless noted: active = inhibition above about 19%; inactive = the rest.

SMILES | TCR CD3 inh | mABHD4 FP | HTRA1 inhibitor | PRMT1 inh | SIAE primary | BSA TAMRA ctr | TCR-CD3 inh conf
CCCCNC(=O)N1CCC(c2nc3ccc(Cl)cc3[nH]2)CC1 | - | 0 | - | 0 | 0 | - | -
COc1ccc(-c2cc(NC(=O)Cc3c[nH]c4ccccc34)ccc2Nc2cccnc2)cc1F | 0 | 0 | - | 0 | 0 | - | -
O=C(Nc1ccc(Cl)c(Cl)c1)c1cccc(S(=O)(=O)NCc2cccnc2)c1 | 32.6 | 0 | 0 | 0 | 0 | 0 | 0
O=C(CNC(=O)/C=C/c1ccco1)N=Nc1c(O)[nH]c2ccccc12 | 29.3 | 0 | 0 | 0 | 0 | 0 | 43.1
CCN(CC)C(=O)Cn1cc(C(=O)C(=O)N2CCN(c3ccc([N+](=O)[O-])cc3)CC2)c2ccccc21 | 0 | 0 | 0 | 0 | 0 | - | -
CC(NCC(=O)Nc1ccccc1C(=O)NC1CC1)c1ccc(S(C)(=O)=O)cc1 (centres undefined) | 0 | 0 | 0 | 0 | 0 | - | -
CCOC(=O)c1cc(S(=O)(=O)NC2CCCCC2)cn1C | 30 | 0 | 0 | 0 | 0 | 0 | 0
CCCCCCCCN1C(=O)[C@@H](CC(=O)N2CCCC2)C[C@@]2(C(=O)OC)C1=C[C@H](C(C)(C)C)O[C@@H]2C | 0 | 0 | - | 0 | 0 | - | -
C[C@@H]1CN(C(=O)OC(C)(C)C)CCN1c1ccc(N2CC[C@H](O)C2)c(C#N)c1 | 0 | 0 | - | 0 | 0 | - | -
COc1ccc(N2CC(C(=O)N3CCCC(C)C3)CC2=O)cc1 (centres undefined) | 141.6 | 0 | 0 | 0 | 0 | 0 | 0
C/C(=N\NC(=O)c1ccccc1O)c1cccc(NC(=O)c2ccccc2)c1 | 0 | 0 | 0 | 0 | 0 | - | -
Brc1ccc(-c2nn3c(-c4ccccn4)nnc3s2)o1 | 30 | 0 | 0 | 0 | 0 | 0 | 0
Cc1ccc(C(=O)NNC(=O)c2cc3ccccc3cc2O)cc1 | 24 | 0 | 0 | 0 | 0 | 0 | 25
COc1cccc(/C=N/NC(=O)C(=O)N/N=C/c2cccc(OC)c2O)c1O | 20.5 | 0 | - | 0 | 0 | 0 | 0
O=C(Nc1ccc2oc(-c3cccnc3)nc2c1)c1ccc2c(c1)OCCO2 | 27.1 | 0 | 0 | 0 | 0 | 0 | 0
O=C(CNC(=O)c1cccc(Br)c1)N/N=C/c1cc(Br)cc(Br)c1O | 47.9 | 0 | 0 | 0 | 0 | 0 | 36.4
O=C(NNC(=O)c1cc2ccccc2cc1O)Nc1ccc(F)cc1F | 20 | 0 | 0 | 0 | 0 | 0 | 19
O=[N+]([O-])c1cccc(-c2ccc(C(=S)N3CCOCC3)o2)c1 | 0 | 0 | 0 | 0 | 0 | - | -
Oc1ccc(CN2CCCCC2)c2cccnc12 | 0 | 0 | 0 | 0 | 0 | - | -
O=C(CCN1C(=O)/C(=C/c2ccc(Cl)cc2)SC1=S)NCCCn1ccnc1 | 23.0 | 0 | 0 | 0 | 0 | 0 | 19.8
COc1ccc(C2C(C(=O)O)c3ccccc3C(=O)N2Cc2ccco2)cc1 (centres undefined) | 0 | 0 | - | 0 | 0 | - | -
CC(=O)c1cc(-c2ccc(F)cc2)n(CCC(=O)NC(C)(C)C)c1C | 20 | 0 | 0 | 0 | 0 | 0 | 0
O=C(CSc1nnc2ccccn12)NNC(=O)c1cccc([N+](=O)[O-])c1 | 79.7 | 0 | 0 | 0 | 0 | 0 | 0
CN(C)c1ccc(C(=O)N/N=C/c2cc(Br)cc(Br)c2O)cc1 | 33.0 | 0 | - | 0 | 0 | 0 | 42.5
CS(=O)(=O)N(Cc1ccc(C(=O)NN=C2CCCCCC2)cc1)c1ccccc1 | 32.6 | 0 | 0 | 0 | 0 | 0 | 0
CCCS(=O)(=O)N1CCCC(C(=O)c2ccccc2OC)C1 (centres undefined) | 0 | 0 | 0 | 0 | 0 | - | -
Nc1c(N(Cc2ccccc2)C(=O)COc2ccc(F)cc2Cl)c(=O)[nH]c(=O)n1Cc1ccccc1 | 21.2 | 0 | 0 | 0 | 0 | 0 | 20.9
COc1ccc2[nH]c3c(NCCCOC(C)C)ncnc3c2c1 | 0 | 0 | 0 | 0 | 0 | - | -
O=C(NCc1ccccc1)[C@@H]1CCCN1C(=O)[C@H]1CCCN1C(=O)c1ccc(F)c(F)c1 | 0 | 0 | - | 0 | 0 | - | -
CCc1ccccc1NC(=O)NNC(=O)c1ccc2ccccc2c1O | 26.3 | 0 | 0 | 0 | 0 | 0 | 21.8

Assay outcomes (PubChem)
